This is an account of results in ChEMBL document CHEMBL1155263, “Anti-tumor and anti-angiogenic activity of novel hydantoin derivatives: Inhibition of VEGF secretion in liver metastatic osteosarcoma cells” (Bioorg Med Chem, 2009).

Activity calls are given as the source filed them. No cut-off for these calls is given here.

The subject of experiment [1] is OVSAHO. Kind of experiment: Antiproliferative activity against human OVSAHO cells after 48 hrs. It is filed as functional, cell-based. An outline of the steps: (§1)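 Cells seeded at 15,000/well and incubated overnight at 37 °C, then switched to medium containing compound in µg/mL concentrations. Incubation was 48 h at 37 °C, 5% CO2, then 2 h with WST-type TetraColor One. A450 gave % viability, reported as % inhibition of proliferation, mean of four replicates.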

Experiment [2] has as its system LM8G7. Kind of experiment: Antiproliferative activity against mouse LM8G7 cells after 48 hrs. In kind it is functional, cell-based. The method, boiled down: as §1
Experiment [3] concerns SK-OV-3. Kind of experiment: Antiproliferative activity against human SKOV3 cells after 48 hrs. It is filed as functional, cell-based. The method, boiled down: as §1
The subject of experiment [4] is LM8. Nature of the experiment: Antiproliferative activity against mouse LM8 cells after 48 hrs. In kind it is functional, cell-based. The method, boiled down:
as §1

For experiment [5], the system named is LM8G7. Nature of the experiment: (§2) Antiproliferative activity against VEGF expressing mouse LM8G7 cells assessed as cell index every 10 mins by RT-CES method. In kind it is functional, cell-based. The method, boiled down: (§3)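 LM8G7 seeded at 10,000 cells/well on electronic-sensing e-plates; about 24 h later, in log phase, medium with various compound concentrations or DMSO control was added. Impedance cell index was recorded every 10 min and plotted against time. IC50 was obtained by non-linear regression of concentration–response curves.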

Experiment [6] can be described thus: as §2. It is filed as functional, cell-based. An outline of the steps:
as §3

The nature of experiment [7]: Inhibition of VEGF secretion in mouse LM8G7 cells at 204 uM after 48 hrs by immunoassay. It is filed as functional. Particulars: LM8G7, 48 h. An outline of the steps: (§4)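 LM8G7 (1 × 10⁶ cells/well) in 6-well plates were incubated 24 h, then given serum-free medium with compound at 56, 102 or 204 µM for 48 h at 37 °C. Supernatant was centrifuged 5000 rpm, 5 min, 4 °C and protein measured by BCA. Mouse VEGF was quantified by sandwich ELISA against a recombinant VEGF standard (HRP detection, A450).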

A short description of experiment [8]: Inhibition of VEGF secretion in mouse LM8G7 cells at 56 uM after 48 hrs by immunoassay. It is filed as functional. To be noted: LM8G7, 48 h. The method, boiled down:
as §4

Experiment [9] relates to Endothelial cell. Nature of the experiment: Antiangiogenic activity in mouse endothelial cells assessed as inhibition of tube formation at 50 uM after 18 hrs by microscopic analysis in presence of VEGF. It is filed as functional, cell-based. An outline of the steps:
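UV♀2 mouse endothelial cells, 100 µL suspension at 4 × 10⁵ cells/mL, seeded onto Matrigel solidified 30 min at 37 °C, with or without compound (50 µM) and VEGF (2 ng/mL); DMSO 0.1% vehicle. After 18 h, reorganization of the sub-confluent monolayer into capillary-like tubes in 3-D Matrigel was photographed by light microscopy.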

Experiment [10] can be described thus: Inhibition of VEGF secretion in mouse LM8G7 cells at 102 uM after 48 hrs by immunoassay. In kind it is functional. To be noted: LM8G7, 48 h. The method, boiled down:
as §4

For orientation: IC50 means the point on the concentration scale where inhibition reaches its midpoint. `CS(=O)(=O)c1ccc(CN2C(=O)NC3(CC4CCC(C3)N4Cc3cccc(F)c3)C2=O)cc1` (stereo unspecified): the result in [1], in [2], in [3] and in [4] was Active. For the same molecule, the Activity result in experiment [5] is “Dose-dependent effect”. In experiment [6], the IC50 stood at 102 µM.
A word on the inhibition: it is the change of the read-out against control, counted positive when it falls. As to `CS(=O)(=O)c1ccc(CN2C(=O)NC3(CC4CCC(C3)N4Cc3ccc(F)c(F)c3)C2=O)cc1` (stereo unspecified), the result in [1], in [2], in experiment [3] and in experiment [4] was Active. In addition, testing at 204 µM in [7] gave an inhibition of 63.9%. The molecule further showed an inhibition at 56 µM in experiment [8] of 23.8%. Further, the inhibition result in [9] was “Active”. Also, 102 µM produced 46.7% inhibition in experiment [10]. In addition, the Activity entry in [5] is “Dose-dependent effect”. The IC50 in experiment [6] is 13 µM.
